Source: PubChem BioAssay (several laboratories)
Hits are enriched below; roughly 0.6% of the tested compounds scored in any of these assays.
Tn7 DDE FP – inhibitors of Tn7 peptide binding to human fibrin DD(E). 370,000 compounds, 0.13% hits. P02675. inhibition, % at 8.3 µM. AID 720508. FP displacement of FITC-Tn7 peptide from fibrin DD(E); 0% = median of compound wells per plate;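 active means inhibition above the mean of compounds falling within the control limits plus 3 SD of them, cut at about 14% in these data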
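Also added: labelled Tn7 tracer, 0.1 µM; Assay system: human fibrin DD(E) protein; Amount: 2 µM fibrin DD(E); Schedule: 10 min compound pre-incubation, 3 h probe incubation at room temperature; Repeats: one replicate per compound; Read-out basis: percent inhibition; Measured by: fluorescence polarization of the labelled Tn7 tracer.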
DDE Tn6 FP inh – DD(E)-Tn6 binding inhibition, primary FP screen; P02675; Fibrin DD(E) TRITC-Tn6 fluorescence polarization displacement; inhibition, % at 8.3 µM; 370,000 compounds, 0.21% hits;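 active means inhibition above a per-campaign cutoff: mean of compounds within control limits plus 3 SD, cut at about 15% in these data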
Rtt109 HAT inh – inhibitors of Candida albicans Rtt109/Vps75 histone acetyltransferase; purified Rtt109/Vps75, ThioGlo CoA-SH fluorescence, 4 h; inhibition, % at 34.9 µM; 330,000 compounds, 0.16% hits; AID 540336;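 active means inhibition of at least 50% in every replicate; inconclusive means best replicate reaches 50% inhibition but some replicates fall short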
Target sequence (Q5AAJ8 whole entry, looked up): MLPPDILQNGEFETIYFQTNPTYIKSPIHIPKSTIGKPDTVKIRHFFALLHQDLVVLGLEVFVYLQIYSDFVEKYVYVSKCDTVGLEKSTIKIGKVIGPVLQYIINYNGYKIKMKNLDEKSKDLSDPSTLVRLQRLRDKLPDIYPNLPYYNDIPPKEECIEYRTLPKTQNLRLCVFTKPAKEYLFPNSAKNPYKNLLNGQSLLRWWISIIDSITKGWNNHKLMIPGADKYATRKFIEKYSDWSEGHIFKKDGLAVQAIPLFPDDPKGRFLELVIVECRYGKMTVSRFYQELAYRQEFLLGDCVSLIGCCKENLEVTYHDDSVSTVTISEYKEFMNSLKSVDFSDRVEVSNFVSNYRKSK
Keap1-Nrf2 PPI – Keap1-Nrf2 (human) interaction inhibition; Q14145; Keap1 Kelch-Nrf2 peptide fluorescence polarization, 1536-well; inhibition, % at 9.4 µM; AID 504523; 340,000 compounds, 0.15% hits; in the data active means inhibition above about 12%; inconclusive means no clear call, values can overlap the other calls; inactive means below about 7.3%;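 further: human Keap1 Kelch domain with fluorescein labeled Nrf2 9mer peptide probe; higher means more block of Keap1 binding to Nrf2 peptide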
C-LANA FP – KSHV C-LANA DNA binding inhibition | inhibition, % at 9 µM | MBP-C-LANA/FAM-LBS DNA binding, fluorescence polarization | 340,000 compounds, 0.078% hits;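 active means highest replicate inhibition at or above 60% at 9 µM, even if other replicates fall short; inactive means all replicates below 60% inhibition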
Tn7 DDE conf – confirmation of inhibitors of Tn7 binding to human fibrin DD(E). shares compounds with Tn7 DDE FP. FP displacement of TRITC-Tn7 peptide from DD(E); 0% set at plate's compound-well median. inhibition, % at 8.3 µM. 460 compounds, 5% hits. AID 720628;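 active means inhibition above the campaign cutoff, the mean of compounds within control limits plus 3 SD, cut at about 14% in these data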;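 further: displacers lower polarization since freed probe rises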
Tn7 DDE ctr – DD(E)-Tn7 binding inhibition, counter-screen. shares compounds with Tn7 DDE FP. fibrin DD(E), TRITC-Tn7 probe displacement, fluorescence polarization. inhibition, % at 8.3 µM. 460 compounds, 3% hits;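 active means inhibition above the cutoff, the mean of compounds lying between the control bounds plus 3 SD of those compounds, cut at about 17% in these data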
DDE Tn6 FP ctr – counter-screen for inhibitors of Tn6 peptide binding to fibrin DD(E); inhibition, % at 8.3 µM; 680 compounds, 2% hits; shares compounds with DDE Tn6 FP inh; TRITC-Tn6 fluorescence polarization displacement; 0% = median of compound wells, not DMSO;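 active means inhibition above the mean of test compounds lying between the control limits plus 3 SD of those, cut at about 14% in these data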
Tn6 DDE conf – DD(E)-Tn6 binding inhibition, FP confirmation; shares compounds with DDE Tn6 FP inh; FP displacement of TRITC-Tn6 peptide from DD(E); 0% = per-plate median of test wells; inhibition, % at 8.3 µM; 680 compounds, 10% hits; AID 720631;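 active means inhibition above the mean of compounds lying within the control limits plus 3 SD, cut at about 16% in these data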
A number is an active result; i = inactive; ? = inconclusive; nt = no result shown.

SMILES	Tn7 DDE FP	DDE Tn6 FP inh	Rtt109 HAT inh	Keap1-Nrf2 PPI	C-LANA FP	Tn7 DDE conf	Tn7 DDE ctr	others
O=C1[C@H](Cc2ccccc2)NCC=CC[C@H](c2ccco2)N1Cc1ccccc1	16	i	i	i	i	i	i
O=C1C=C(N2CCOCC2)c2cccc3cccc1c23	25	31	nt	nt	nt	i	i	DDE Tn6 FP ctr=i;Tn6 DDE conf=i
O=C(CNS(=O)(=O)c1ccccc1)N1CCN(c2ncccn2)CC1	i	i	nt	nt	nt	nt	nt
O=C1C=C(N2CCOCC2)c2ccccc2C1=O	i	i	i	i	i	nt	nt
CN(C)c1ccc(C=Cc2nccc3ccccc23)cc1	30	131	nt	nt	nt	i	54	DDE Tn6 FP ctr=i;Tn6 DDE conf=54
CCN(CC)C(=O)N1CCN(C)CC1	15	i	i	i	i	i	i
CNC(C)C(=O)NC(C(=O)N1CCCC1C(=O)Nc1cccc2ncccc12)C(C)C (stereo unspecified)	i	i	nt	nt	nt	nt	nt
Cc1ccc2nc(-c3ccc(NC(=O)CSc4nnc(-c5cccc(Cl)c5)n4Cc4ccco4)cc3)sc2c1	i	i	nt	nt	nt	nt	nt
CCCCCCN1CCS(=O)(=O)N(Cc2ccc(OC)cc2)C(C(=O)OC)C1 (stereo unspecified)	i	i	nt	nt	nt	nt	nt
Nc1cnccc1C(=O)O	14	46	i	i	i	i	i	DDE Tn6 FP ctr=i;Tn6 DDE conf=i
O=S(=O)(c1ccc(SCc2ccc(Br)cc2)nc1)N1CCCCC1	14	i	i	i	i	i	i
CC(NC(=O)/C(C#N)=C/c1cn[nH]c1-c1ccccc1)c1ccccc1 (stereo unspecified)	i	i	i	i	i	nt	nt
Cc1ccc(S(=O)(=O)N2CCCC(C(=O)NCc3ccco3)C2)cc1 (stereo unspecified)	i	i	nt	nt	nt	nt	nt
Cc1cccc(NC(=O)c2ccc(C(=O)c3ccccc3)cc2)n1	20	i	i	i	i	i	i
CCCCNc1ccc2c3c(cccc13)C(=O)N(CCCC)C2=O	47	i	i	i	i	i	19
COc1ccc(CNC(=O)C[C@H]2C[C@H](C(=O)N3CCOCC3)[C@@]3(C)c4[nH]c5cc(-c6ccco6)ccc5c4CCN3C2=O)cc1OC	46	115	i	i	i	i	i	DDE Tn6 FP ctr=i;Tn6 DDE conf=i
CC(C(=O)N1CCc2ccccc21)N1CCN(S(=O)(=O)c2cccs2)CC1 (stereo unspecified)	i	i	i	i	i	nt	nt
CC(C)c1nc(C#N)c(NN)o1	14	i	i	i	i	i	i
CC(C)(C)c1cc(C(=O)N/N=C/c2ccc(F)cc2)n(-c2ccccc2)n1	14	i	i	i	i	i	i
Cc1ccc(NC(=O)CS(=O)CC(=O)N(c2ccc(C)cc2)C(C)C(=O)NC2CCCCC2)cc1 (stereo unspecified)	15	i	i	i	i	i	i
COc1cccc(OC)c1C(=O)OCC(=O)NCCCc1ccccc1	15	i	i	i	i	i	i
C/C(=N\N1CCN(Cc2ccc(Cl)cc2)CC1)c1ccc([N+](=O)[O-])cc1	15	i	i	i	i	i	i
CCCNC(=O)C1(C)CCCN(C(=O)c2cccnc2Oc2ccccc2)C1 (stereo unspecified)	14	i	nt	nt	nt	i	i
COC(=O)C(CCSC)NC(=O)c1cc2c(n(-c3ccccc3)c1=O)CCCC2=O (stereo unspecified)	15	i	i	i	i	i	i
CC1CC2(CC(C)(C(=O)CSc3nc4ccccc4s3)OC2=O)C(=O)O1 (stereo unspecified)	i	i	i	i	i	nt	nt
SMILES	Tn7 DDE FP	DDE Tn6 FP inh	Rtt109 HAT inh	Keap1-Nrf2 PPI	C-LANA FP	Tn7 DDE conf	Tn7 DDE ctr	others
CC1(c2nnnn2Cc2ccccc2)CN(S(C)(=O)=O)CC(=O)N1Cc1cccs1 (stereo unspecified)	i	i	nt	nt	nt	nt	nt
C[C@H]1c2cccc(O)c2C(O)=C2C(=O)C3(O)C(O)=C(C(N)=O)C(=O)[C@@H](N(C)C)[C@@H]3[C@@H](O)[C@@H]21 (stereo partly specified)	i	i	i	i	i	nt	nt
C=CCN1C(=O)[C@@H](CC(=O)NCc2cccc(C(F)(F)F)c2)[C@]2(C(=O)OCC)CCCCC/C=C/12	i	i	nt	nt	nt	nt	nt
CCOc1ccc(/C=C2\SC(=S)NC2=O)cc1OC	i	i	i	i	i	nt	nt
O=C1C=C(NNC(=O)c2ccncc2)CC(c2ccccc2)C1 (stereo unspecified)	29	i	i	i	i	i	i
CCCC1CCC2(CCCN2CCOC(=S)Nc2cccc(Cl)c2)CC1 (stereo unspecified)	i	i	nt	nt	nt	nt	nt
CCOC(=O)NC(=O)/C(C#N)=C\Nc1sccc1C(=O)OC	17	16	i	?	i	i	i	DDE Tn6 FP ctr=i;Tn6 DDE conf=i
O=C(NC1CCSc2ccccc21)c1ccc(Cl)c(S(=O)(=O)N2CCOCC2)c1 (stereo unspecified)	i	i	i	i	i	nt	nt
C=C(C)Cn1c(SCC(=O)NN=Cc2c(O)ccc3ccccc23)nnc1-c1ccc(Br)cc1	i	i	nt	nt	nt	nt	nt
O=C1CCCc2c1cc(C(=O)O)c(=O)n2-c1ccccc1	i	i	i	i	i	nt	nt
CNC(=O)COC(=O)c1ccc([N+](=O)[O-])cc1Cl	i	i	i	i	i	nt	nt
COC(=O)[C@]1(C#N)CC(=O)N(CC(C)C)[C@@H]1c1ccccc1	i	i	nt	nt	nt	nt	nt
CC1(C)CC2(CC(C)(C(=O)CSc3nc4ccccc4s3)OC2=O)C(=O)O1 (stereo unspecified)	18	i	i	i	i	i	i
CCOC(=O)[C@@H]1CSCCS(=O)(=O)N1Cc1ccccc1	i	i	nt	nt	nt	nt	nt
Cc1cc(=O)n(Cc2ccco2)c(=S)[nH]1	16	i	nt	nt	nt	i	i
COc1ccc(CN2C[C@]3(C=C4CCCCC4n4c(=O)n(-c5ccccc5)c(=O)n43)N=C2NC(=O)c2ccccc2)c(OC)c1 (stereo partly specified)	i	i	nt	nt	nt	nt	nt
CCOc1ccc(NC(=O)CCN2C(=O)C3CCCCC3C2=O)cc1OCC (stereo unspecified)	i	i	i	i	i	nt	nt
O=C1C(N2CCOCC2)=Cc2cccc3cccc1c23	22	38	nt	nt	nt	i	16	DDE Tn6 FP ctr=i;Tn6 DDE conf=16
O=C1CCN2C=Nc3cccc4ccc1c2c34	63	i	i	140	152	30	i
c1ccc(-c2ccc(CNC3CC3)cc2)cc1	14	i	i	i	i	i	i
COC(=O)/C=C/C(=O)Nc1cccc(C(F)(F)F)c1	14	i	i	i	i	i	i
CCN(CC)C(=O)N1CCN(C(=O)N(CC)CC)CC1	i	i	i	i	i	nt	nt
